Source: PubChem BioAssay
GC-B act: GC-B (human) receptor activation; activation, % at 10 µM; HEK293-GC-B cells, CNP EC30, cGMP TR-FRET; 0% at EC30 CNP, 100% saturating CNP; 0.11% of 370,000 active; P20594;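 active = activation at 10 µM reaching about 35% in either raw or pattern-adjusted values, limit read from the data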
Target sequence (P20594 whole entry, looked up): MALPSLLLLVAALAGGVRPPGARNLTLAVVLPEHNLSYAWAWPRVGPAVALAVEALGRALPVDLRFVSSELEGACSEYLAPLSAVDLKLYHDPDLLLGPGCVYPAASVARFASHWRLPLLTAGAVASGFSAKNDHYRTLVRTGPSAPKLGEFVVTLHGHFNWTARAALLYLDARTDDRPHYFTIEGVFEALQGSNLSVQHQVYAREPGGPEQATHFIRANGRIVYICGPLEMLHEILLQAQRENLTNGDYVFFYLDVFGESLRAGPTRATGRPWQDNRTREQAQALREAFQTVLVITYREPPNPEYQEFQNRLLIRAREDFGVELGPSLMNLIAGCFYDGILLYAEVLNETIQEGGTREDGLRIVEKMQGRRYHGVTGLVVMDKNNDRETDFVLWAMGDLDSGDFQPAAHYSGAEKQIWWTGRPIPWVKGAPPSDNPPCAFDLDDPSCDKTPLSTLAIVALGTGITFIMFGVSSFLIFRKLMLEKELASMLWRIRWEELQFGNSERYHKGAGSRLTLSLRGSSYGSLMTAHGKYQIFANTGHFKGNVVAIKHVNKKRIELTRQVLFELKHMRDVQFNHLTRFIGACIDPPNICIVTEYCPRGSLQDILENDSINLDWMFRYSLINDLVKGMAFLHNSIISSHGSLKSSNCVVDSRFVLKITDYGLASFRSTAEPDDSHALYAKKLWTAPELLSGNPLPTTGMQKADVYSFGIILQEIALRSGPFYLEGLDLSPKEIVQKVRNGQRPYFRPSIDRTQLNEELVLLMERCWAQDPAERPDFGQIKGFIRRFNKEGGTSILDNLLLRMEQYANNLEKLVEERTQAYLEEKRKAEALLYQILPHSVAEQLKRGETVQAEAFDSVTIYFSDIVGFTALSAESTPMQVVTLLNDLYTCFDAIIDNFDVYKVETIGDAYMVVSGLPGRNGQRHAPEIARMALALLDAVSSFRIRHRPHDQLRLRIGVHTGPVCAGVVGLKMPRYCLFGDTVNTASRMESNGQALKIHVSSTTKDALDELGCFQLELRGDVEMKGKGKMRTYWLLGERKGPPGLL
CTSL1 counter: cathepsin L1 inhibition, PFM18AAP counter-screen; inhibition, % at 5.96 µM; 0.49% of 300,000 active; recombinant F. hepatica cathepsin L1, Z-Leu-Arg-MCA fluorescence; AID 1906;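 active = inhibition above the mean of all tested compounds plus 3 SD, set per screening campaign, cut at about 17% in these data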;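 also: 0% = plate median of test compound wells and 100% = 1 µM Z-Phe-Ala-diazomethylketone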
ARFGAP1 inhibitor: inhibitors of rat ARFGAP1 | Arfgap1-stimulated ARF1 GTP hydrolysis, GDP FP detection | inhibition, % at 16.5 µM | 0.26% of 360,000 active;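 active = inhibition above a per-plate limit, mean inhibition of low control wells plus 3 SD, cut at about 25% in these data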;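 also: 0% = DMSO wells with enzyme and 100% = wells lacking Arfgap1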
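Repeats: one replicate per compound; assay system: rat Arfgap1 catalytic domain, aa 1-136; times: enzyme reaction 120 min at 25 °C after 20 min preincubation; detection: FP of antibody-bound GDP Alexa 633 tracer, ex 620/em 688 nm; benchmarks: high control wells lacking Arfgap1, low control full reaction with DMSO; reagent: human ARF1(Δ1-17)-GTP substrate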
core dimer inh: blocks dimerization of HCV core protein; TR-FRET GST/Flag-core106 dimerization, 1536-well; inhibition, % at 5 µM; 0.33% of 300,000 active;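 active = inhibition above the mean of all tested compounds plus 3 SD, set per screening campaign, cut at about 45% in these data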
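System: GST-tagged and Flag-tagged HCV core protein residues 1-106 / Input: core106 proteins, GST 13.5 nM and Flag 17 nM / Buffer or medium: KF-containing HEPES buffer, pH 7.45, DTT, CHAPS, BSA / Probe or stimulus: Eu-anti-GST and XL665-anti-Flag labelled anti-tag antibodies / Schedule: 4 h, 22.5 °C incubation / Technique: TR-FRET 671 and 617 nm emission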
NPR1 activator: GC-A (human) enzyme activation. P16066. HEK293 GC-A cells, cGMP TR-FRET, EC30 ANP; 0% at EC30 ANP, 100% saturating ANP. activation, % at 10 µM. 0.14% of 370,000 active. AID 1671463; in the data active = activation above about 40%
ASAP1 inh: ASAP1 ArfGAP inhibition; Q9ULH1; ASAP1-stimulated ARF1 GTP hydrolysis, GDP FP detection; inhibition, % at 16.5 µM; 0.19% of 360,000 active; in the data active = inhibition above about 25%;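 also: 0% = vehicle with enzyme and substrate and 100% = no enzyme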
* hit, by the source's call; · = no result shown; ! = not confirmed by another sample. An excerpt weighted towards active compounds, which were near 1.2% of everything screened.

SMILES | GC-B act | CTSL1 counter | ARFGAP1 inhibitor | core dimer inh | NPR1 activator | ASAP1 inh
Cc1ccc(NC(=O)C2CCN(S(=O)(=O)c3cc([N+](=O)[O-])ccc3Cl)CC2)nc1 | -2.0 | · | -11.7 | · | 2.3 | 4.8
Cc1cc(-c2csc(NC(=O)c3ccc(C#N)cc3)n2)c(C)n1Cc1ccco1 | -0.8 | -2.4 | -6.9 | 48.6* | -6.8 | -12.3
CC(=O)c1cc2c(cc1NC(=O)c1ccco1)OCCO2 | -4.2 | 37.8* | -6.8 | 7.9 | 2.3 | 0.7
Cc1ccc(-c2nc(C#N)c(N3CCCCC3)o2)cc1 | -0.2 | 6.1 | -5.5 | 18.2 | 6.7 | -2.2
Cc1ccc(S(=O)(=O)c2ccc([N+](=O)[O-])cn2)cc1 | 4.2 | 5.4 | 0.6 | 7.5 | 9.4 | 2.3
CC(C)c1ccc(NC(=O)CNC(=O)Cn2cnc3ccccc3c2=O)cc1 | 2.7 | 7.1 | 1.2 | -3.3 | 7.2 | 6.8
NC(=O)[C@H]1CC2(CC(c3cccc(NC(=O)CC(c4ccccc4)c4ccccc4)c3)=NO2)CN1C(=O)c1ccccc1C(=O)c1ccccc1 (stereo not given in full) | 1.6 | -2.0 | -2.8 | 46.3* | 1.1 | 14.1
Cc1nc2ccccc2n1CC(=O)c1ccccc1 | 1.1 | -0.7 | 2.6 | 3.3 | -4.2 | 14.2
Cc1cc(C)cc(OCC(=O)OCC(=O)NC2CC2)c1 | -1.4 | · | 5.2 | · | -3.8 | -3.3
CCN(CC)c1ccc(C(=O)OCc2cc(=O)oc3cc(O)ccc23)cc1 | -2.5 | 2.9 | 12.5 | 49.7* | -0.2 | -5.1
O=C(N/N=C/c1ccc([N+](=O)[O-])o1)c1cn(-c2ccccc2)nc1-c1ccc(Cl)cc1 | -9.9 | 1.4 | -0.7 | 46.1* | -8.5 | -4.7
Cc1noc(C)c1COC(=O)CCCc1c[nH]c2ccccc12 | -4.0 | 12.2 | 6.1 | 71.5* | -1.3 | -0.7
CCOC(=O)c1ccc(/[N+]([O-])=C/c2ccccc2)cc1 | 7.7 | · | 1.5 | · | -1.9 | 11.6
Cc1ccc(NC(=O)CCl)cc1S(=O)(=O)N1CCCCCC1 | -0.8 | 58.5* | 2.7 | 5.7 | -2.0 | -6.7
CCCCNC(=O)Oc1c(Br)cc2sc(=O)oc2c1Br | · | 22.8* | · | -3.0 | · | ·
COc1ccc(N(C(=O)c2ccco2)C(C(=O)NC2CCCC2)c2ccc(C)cc2)c(OC)c1 (stereo not given) | -4.0 | · | 6.0 | · | -20.1 | 0.0
COc1cccc2c1cc1c(=O)n(CC(=O)NCCCc3ccccc3)nc(C)n12 | · | -6.5 | · | -5.7 | · | ·
Cc1nc2c(-c3ccc(F)cc3)cnn2c(N)c1-c1ccccc1 | -10.0 | 19.2* | -7.4 | -18.6 | -40.2 | -3.7
O=C(NCCCc1ccccc1)c1cccc(Br)c1 | 2.7 | -5.3 | -6.8 | 1.7 | 7.2 | -8.7
Cc1nc2nc(SCC(=O)N3CCOCC3)nn2c(C)c1Cc1ccccc1 | -3.9 | 2.9 | 17.8 | -1.0 | 2.4 | 4.9
O=C(COC(=O)C1CC2C=CC1C2)NCc1ccc(F)cc1 (stereo not given) | 2.2 | 4.2 | 8.7 | -10.5 | 2.1 | -12.5
COC(=O)CCC(=O)OC1(C)C(=O)C=C2C=C(C3CC3)N(c3ccc(CO)cc3)C=C2C1=O (stereo not given) | · | -6.0 | · | 69.2* | · | ·
COc1ccc(/C=C(/NC(=O)c2ccccc2)C(=O)NCc2ccncc2)cc1 | -0.6 | -8.6 | 7.3 | -7.2 | 0.6 | 11.3
O=C(Nc1cccc(S(=O)(=O)NC2=NCCC2)c1)C1CCC1 | 1.8 | -1.0 | 10.1 | -7.3 | 0.6 | -3.4
CCn1cnc2c1c(=O)n(CC(=O)OC)c(=O)n2Cc1ccccc1 | 12.4 | -1.8 | -0.3 | 4.2 | 4.5 | 4.4
SMILES | GC-B act | CTSL1 counter | ARFGAP1 inhibitor | core dimer inh | NPR1 activator | ASAP1 inh
Cc1cc(-c2csc(NC(=O)c3cc4ccccc4o3)n2)c(C)n1C | -3.6 | 13.8 | 12.8 | 74.2* | -25.9 | 7.0
CS(=O)(=O)N1CCN(c2ccccc2NC(=O)c2ccc(Br)o2)CC1 | -2.8 | -0.1 | 7.0 | 4.5 | -5.2 | -9.0
CCN1CCN(c2ccc(S(=O)(=O)N3CCCCC3)cc2NC(=O)/C=C/c2ccc(F)cc2)CC1 | -1.8 | 0.6 | 12.4 | -5.2 | -0.5 | 6.4
CCOc1cc(/C=C2\C(=O)ON=C2C)ccc1OCc1ccccc1 | 45.9* | 4.4 | -3.7 | 7.5 | 37.8 | -16.6
CNC1=C(N(C(C)=O)c2ccc(Br)cc2)C(=O)c2ccccc2C1=O | -2.7 | 32.7* | -6.2 | -3.4 | -5.3 | 9.4
Cc1nn(-c2ccccc2)c(C)c1/C=N/NC(=O)c1cc(C(C)(C)C)[nH]n1 | -4.9 | 0.3 | -3.6 | -2.6 | -2.9 | 3.3
Cc1ccc(S(=O)(=O)NC(CC(=O)O)c2ccco2)cc1 (stereo not given) | -2.3 | -1.8 | -6.0 | -1.5 | -1.5 | 7.3
COc1cc(-c2cc(NC(C)=O)c3ncc(-c4ccc(F)cc4)n3c2)cc(OC)c1OC | 28.5 | · | 10.3 | · | 22.8 | 10.7
Cc1c(N2C(=O)c3ccc4c5c(ccc(c35)C2=O)CC4)c(=O)n(-c2ccccc2)n1C | · | 1.3 | · | 81.7* | · | ·
Cc1ccc(Cn2c(N)c(S(=O)(=O)c3cccs3)c3nc4ccccc4nc32)cc1 | 3.0 | 1.4 | -9.0 | 26.9 | 8.1 | -4.7
CCOC(=O)Cc1csc(-n2sc3ccccc3c2=O)n1 | 9.6 | 7.2 | 1.9 | 59.1* | 4.6 | -0.2
O=C(/C=C\c1ccc2c(c1)OCO2)Nc1c2c(nn1-c1ccc(Cl)cc1)CSC2 | -1.5 | -4.4 | 4.1 | 46.7* | -8.7 | 4.0
N#C/C(=C\Nc1ccc2cn[nH]c2c1)c1nc(-c2ccc(Cl)cc2)cs1 | -7.8 | -1.9 | 15.3 | 12.0 | 2.0 | 29.2*
O=C1OC(Nc2cc(Br)cc3cccnc23)c2ccccc21 (stereo not given) | -3.4 | 98.3* | 8.7 | 18.6 | -3.1 | 19.8
Cc1cc(NC(=O)c2cc(-c3ccncc3)nc3c(C)cccc23)no1 | -4.4 | 3.7 | 0.5 | 54.1* | -3.1 | 10.5
C#CCOCCOCCOCCNc1nc(N2CCN(C(=O)[C@H]([C@@H](C)CC)n3cc([C@@H](N)CC(C)C)nn3)CC2)nc(N2CCN(C(=O)[C@H](Cc3ccc(O)cc3)n3cc([C@@H](N)CC(C)C)nn3)CC2)n1 | 12.3 | 10.7 | 5.7 | -17.8 | 3.0 | -1.6
CC(C)Oc1ccc(C(=O)N/N=C/c2ccc(-c3ccc(S(=O)(=O)Nc4ncccn4)cc3)o2)cc1 | 11.3 | 2.0 | -5.1 | 27.7 | 1.2 | -8.5
O=C(Nc1ccncc1)c1cccc(S(=O)(=O)N2CCc3ccccc32)c1 | -16.9 | 16.8* | -8.2 | -9.5 | -18.2 | -1.6
CC1(C)CC(=O)C(/C=N/c2ccccn2)=C(O)C1 | 5.7 | 1.8 | 1.6 | 2.3 | -3.7 | 2.1
CN(C)C(CNC(=O)c1ccc(Br)cc1)c1ccco1 (stereo not given) | 3.0 | -6.7 | -11.6 | 8.0 | 5.8 | 4.5
O=C(CN(Cc1ccccc1)C(=O)CCl)c1cccc(Br)c1 | -10.4 | 74.6* | -11.9 | -7.2 | -18.5 | -5.5
O=C1NC(=S)N/C1=C/c1cccc([N+](=O)[O-])c1O | 1.2 | 1.3 | -10.1 | -12.8 | -1.3 | -8.1
Cc1nnc2ccc(-c3ccc(NC(=O)Cc4cccs4)cc3)nn12 | -5.4 | -2.4 | 4.4 | 55.7* | -12.0 | 10.0
